A word on the IC50: it is the point on the concentration scale where inhibition reaches its midpoint. A high value points to weaker potency.

Holding throughout (assay type): functional
The species named for assay [1] is Homo sapiens. Description: In vitro inhibitory activity on platelet aggregation induced by arachidonic acid (AA). The gist of the method:
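Platelets were preincubated 1 min at 37 °C with test sample or 0.5% DMSO. Aggregation was then triggered with arachidonic acid 100. Aspirin and indomethacin served as positive controls.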

The species named for assay [2] is Homo sapiens. Description: In vitro inhibitory activity of compound 1 (ug/ml) on platelet aggregation induced by collagen. The gist of the method:
(§1)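 Platelets were preincubated with test sample or 0.5% DMSO vehicle at 37 °C for 1 min. Aggregation was then triggered by one inducer: thrombin 0.1 U/mL, arachidonic acid 100, collagen 10, or PAF 2 ng/mL. Read-out was percent aggregation, reported as mean±SE with n=3–6.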

For assay [3], the species on record is Homo sapiens. Description: In vitro inhibitory activity of compound 100 (ug/ml) on platelet aggregation induced by collagen. The gist of the method:
as §1

The species entered for assay [4] is Homo sapiens. The assay can be described thus: In vitro inhibitory activity of compound 2 (ug/ml) on platelet aggregation induced by collagen. The procedure, abridged:
as §1

Assay [5] is filed under the species Homo sapiens. Description: In vitro inhibitory activity of compound 0.2 (ug/ml) on platelet aggregation induced by AA. The gist of the method: as §1
The species named for assay [6] is Homo sapiens. The assay can be described thus: In vitro inhibitory activity of compound 0.1 (ug/ml) on platelet aggregation induced by AA. The procedure, abridged:
as §1

The species named for assay [7] is Homo sapiens. Description: In vitro inhibitory activity of compound 0.5 (ug/ml) on platelet aggregation induced by AA. The gist of the method: as §1
Assay [8] is filed under the species Homo sapiens. The assay can be described thus: In vitro inhibitory activity of compound 5 (ug/ml) on platelet aggregation induced by collagen. The procedure, abridged:
as §1

The species named for assay [9] is Homo sapiens. The assay can be described thus: In vitro inhibitory activity of compound on platelet aggregation induced by collagen. The procedure, abridged: as §1
The species entered for assay [10] is Homo sapiens. The assay can be described thus: In vitro inhibitory activity of compound 50 (ug/ml) on platelet aggregation induced by PAF. The gist of the method: as §1
For assay [11], the species on record is Homo sapiens. Description: In vitro inhibitory activity of control on platelet aggregation induced by thrombin. The procedure, abridged:
as §1

The species named for assay [12] is Homo sapiens. The assay can be described thus: In vitro inhibitory activity of compound 2 (ug/ml) on platelet aggregation induced by AA. The gist of the method: as §1
For assay [13], the species on record is Homo sapiens. Description: In vitro inhibitory activity of control on platelet aggregation induced by AA. The gist of the method:
as §1

The species named for assay [14] is Homo sapiens. The assay can be described thus: In vitro inhibitory activity of control on platelet aggregation induced by PAF. The procedure, abridged:
as §1

Assay [15] is filed under the species Homo sapiens. The assay can be described thus: In vitro inhibitory activity of compound 100 (ug/ml) on platelet aggregation induced by thrombin. The gist of the method: as §1
For assay [16], the species on record is Homo sapiens. The assay can be described thus: In vitro inhibitory activity of compound 20 (ug/ml) on platelet aggregation induced by PAF. The gist of the method: as §1
For assay [17], the species on record is Homo sapiens. Description: In vitro inhibitory activity of compound 100 (ug/ml) on platelet aggregation induced by AA. The procedure, abridged:
as §1

The species entered for assay [18] is Homo sapiens. Description: In vitro inhibitory activity of compound 100 (ug/ml) on platelet aggregation induced by PAF. The procedure, abridged:
as §1

Assay [19] is filed under the species Homo sapiens. The assay can be described thus: In vitro inhibitory activity of compound 1 (ug/ml) on platelet aggregation induced by AA. The procedure, abridged: as §1
The species entered for assay [20] is Homo sapiens. Description: In vitro inhibitory activity of control on platelet aggregation induced by collagen. The procedure, abridged: as §1
For assay [21], the species on record is Homo sapiens. Description: Potent antiplatelet activity was evaluated.
The species entered for assay [22] is Homo sapiens. The assay can be described thus: In vitro inhibitory activity of compound 5 (ug/ml) on platelet aggregation induced by AA. The gist of the method:
as §1

The species entered for assay [23] is Homo sapiens. Description: In vitro inhibitory activity of compound 0.2 (ug/ml) on platelet aggregation induced by collagen. The gist of the method:
as §1

The species named for assay [24] is Homo sapiens. The assay can be described thus: In vitro inhibitory activity of compound 0.5 (ug/ml) on platelet aggregation induced by collagen. The gist of the method: as §1
The species named for assay [25] is Homo sapiens. The assay can be described thus: In vitro inhibitory activity of compound 10 (ug/ml) on platelet aggregation induced by collagen. The gist of the method:
as §1

Assay [26] is filed under the species Homo sapiens. The assay can be described thus: In vitro inhibitory activity of compound 0.1 (ug/ml) on platelet aggregation induced by collagen. The procedure, abridged:
as §1

Molecule `CCc1cccc2nc(-c3ccccc3)cc(OCC(=O)NC)c12` showed an IC50 in the assay listed under Homo sapiens [1] of 1880 nM.

Regarding `CCOc1cc(-c2ccccc2)nc2cc(CC)ccc12`, the IC50 in the assay filed under Homo sapiens [1] is 3970 nM.

On to `CCc1cccc2c1c(=O)cc(-c1ccccc1)n2C`, for which the IC50 in the assay listed under Homo sapiens [1] is 30000 nM.

In the assay listed under Homo sapiens [1], `CC(=O)Oc1ccccc1C(=O)O` [ASPIRIN] registered an IC50 of 20000 nM.

For the molecule `COc1cc(-c2ccccc2)nc2ccccc12`, the Aggregation is listed as 18.5% in the assay listed under Homo sapiens [2]; 0% in the assay listed under Homo sapiens [3]; 9.4% in the assay filed under Homo sapiens [4]; 86% in the assay filed under Homo sapiens [5]; 90.8% in the assay filed under Homo sapiens [6]; 53.4% in the assay listed under Homo sapiens [7]. The Aggregation in the assay listed under Homo sapiens [8] came to 0%; in the assay listed under Homo sapiens [10], 65.8%; in the assay listed under Homo sapiens [11], 92.5%; in the assay listed under Homo sapiens [12], 0%; in the assay filed under Homo sapiens [13] it was 90.9%; in the assay filed under Homo sapiens [14], 92%. Besides, the Aggregation is on record as 56.8% in the assay filed under Homo sapiens [15]; 87.2% in the assay listed under Homo sapiens [16]; 0% in the assay listed under Homo sapiens [17]; 0% in the assay filed under Homo sapiens [18]; 9.3% in the assay listed under Homo sapiens [19]; 89.2% in the assay listed under Homo sapiens [20]. Further, the IC50 in the assay listed under Homo sapiens [9] was found to be 1700 nM; in the assay listed under Homo sapiens [1], 2130 nM.

Take `CCOC(=O)COc1cc(-c2ccccc2)nc2cccc(CC)c12`: the midpoint of inhibition in the assay listed under Homo sapiens [1], the IC50, lay at 780 nM. In other words, the sub-micromolar range.

Molecule `CCc1cccc2nc(-c3ccccc3)cc(O)c12` showed an IC50 in the assay filed under Homo sapiens [21] of 150 nM. That is a sub-micromolar value.

The molecule `CCOC(=O)CCCCOc1cc(-c2ccccc2)nc2cccc(CC)c12` yielded an IC50 in the assay listed under Homo sapiens [1] of 530 nM. This counts as sub-micromolar.

In turn, `CCNC(=O)COc1cc(-c2ccccc2)nc2cccc(CC)c12` had an IC50 in the assay filed under Homo sapiens [1] of 600 nM.

In the assay listed under Homo sapiens [1], `O=C(O)COc1cc(-c2ccccc2)nc2ccccc12` yielded an IC50 of 35600 nM.

As for `CCOC(=O)CCCOc1cc(-c2ccccc2)nc2cccc(CC)c12`, the midpoint of inhibition in the assay filed under Homo sapiens [1], the IC50, lay at 1540 nM.

For the molecule `CCOc1cc(-c2ccccc2)nc2ccccc12`, the Aggregation in the assay filed under Homo sapiens [2] stood at 36.3%; in the assay filed under Homo sapiens [3], 0%; in the assay filed under Homo sapiens [4], 28.4%; in the assay filed under Homo sapiens [5] it was 86.4%; in the assay listed under Homo sapiens [7] it was 23.1%; in the assay listed under Homo sapiens [22], 0%. Besides, the Aggregation in the assay filed under Homo sapiens [8] is listed as 15.9%; in the assay filed under Homo sapiens [11], 92.5%; in the assay listed under Homo sapiens [12] it was 1.7%; in the assay listed under Homo sapiens [23] it was 78.5%; in the assay listed under Homo sapiens [13], 90.9%; in the assay filed under Homo sapiens [24], 43.5%. The Aggregation in the assay filed under Homo sapiens [14] was 92%; in the assay listed under Homo sapiens [25], 5.9%; in the assay filed under Homo sapiens [15], 80%; in the assay listed under Homo sapiens [17] it was 0%; in the assay listed under Homo sapiens [18], 63.8%; in the assay listed under Homo sapiens [19], 4.3%. Moreover, the Aggregation in the assay filed under Homo sapiens [20] was determined as 89.2%; in the assay listed under Homo sapiens [26], 85.9%. For the same molecule, the IC50 is 3610 nM in the assay filed under Homo sapiens [9] and 2010 nM in the assay filed under Homo sapiens [1].

Molecule `CCOC(=O)COc1cc(-c2ccccc2)nc2ccccc12` registered an IC50 in the assay filed under Homo sapiens [1] of 13900 nM.

The molecule `COc1ccc2c(c1)c(CC(=O)O)c(C)n2C(=O)c1ccc(Cl)cc1` [INDOMETHACIN] yielded a concentration for half-maximal inhibition (IC50) in the assay listed under Homo sapiens [1] of 250 nM.

For `CCc1cccc2nc(-c3ccccc3)cc(OC)c12`, the IC50 in the assay listed under Homo sapiens [1] was found to be 80 nM.

For `CCOc1cc(-c2ccccc2)nc2cccc(CC)c12`, the IC50 in the assay listed under Homo sapiens [1] stood at 140 nM. Compared with the last molecule, the IC50 is about 1.8-fold higher.

Source of the values: ChEMBL document CHEMBL1134765, “Synthesis of 4-alkoxy-2-phenylquinoline derivatives as potent antiplatelet agents” (Bioorg Med Chem Lett, 2001).
